Values after ≈ are worked out from the molar mass of the structure shown.
Columns and labels:
Type in all cases: functional
[1] = test system: Staphylococcus epidermidis; assay: Antimicrobial activity against methicillin-sensitive Staphylococcus epidermidis 09-9 by broth microdilution method
How it was run: (§1)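 MICs determined by broth microdilution as recommended by CLSI. Tested against a panel of five S. aureus strains and three S. epidermidis strains. ATCC 29213, 15 and 09–06 are methicillin-sensitive S. aureus. Josamycin served as the reference.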

Staphylococcus aureus [2] = assay: Antimicrobial activity against methicillin-sensitive Staphylococcus aureus 15 by broth microdilution method; how it was run: as §1
[3] = test system: Staphylococcus epidermidis; assay: Antimicrobial activity against methicillin-resistant Staphylococcus epidermidis 09-3 by broth microdilution method
How it was run: (§2)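 MIC read-out from broth microdilution performed according to CLSI recommendations; each strain was tested in vitro alongside the parent macrolide reference.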

Staphylococcus aureus [4] = assay: Antimicrobial activity against methicillin-resistant Staphylococcus aureus ATCC 33591 by broth microdilution method; how it was run: as §2
Staphylococcus aureus [5] = assay: Antimicrobial activity against methicillin-sensitive Staphylococcus aureus ATCC 29213 by broth microdilution method; how it was run: as §1
Staphylococcus aureus [6] = assay: Antimicrobial activity against methicillin-sensitive Staphylococcus aureus 09-6 by broth microdilution method; how it was run: as §1
Staphylococcus aureus [7] = assay: Antimicrobial activity against methicillin-resistant Staphylococcus aureus 09-13 by broth microdilution method; how it was run: as §2
[8] = test system: Staphylococcus epidermidis; assay: Antimicrobial activity against methicillin-sensitive Staphylococcus epidermidis ATCC 12228 by broth microdilution method; how it was run: as §1

| Structure (SMILES) | MIC [1] [µg/mL] | MIC (Staphylococcus aureus [2]) [µg/mL] | MIC [3] [µg/mL] | MIC (Staphylococcus aureus [4]) [µg/mL] | MIC (Staphylococcus aureus [5]) [µg/mL] | MIC (Staphylococcus aureus [6]) [µg/mL] | MIC (Staphylococcus aureus [7]) [µg/mL] | MIC [8] [µg/mL] |
| --- | --- | --- | --- | --- | --- | --- | --- | --- |
| CO[C@@H]1[C@@H](O[C@@H]2O[C@H](C)[C@@H](OC(=O)/C=C/c3ccnc4ccccc34)[C@H](N(C)C)[C@H]2O)[C@@H](CC=O)C[C@@H](C)[C@@H](OC(C)=O)/C=C/C=C/C[C@@H](C)OC(=O)C[C@H]1OC(C)=O | 8 (≈ 9.72 µM) | 16 (≈ 19.4 µM) | > 64 | > 64 | 8 (≈ 9.72 µM) | 8 (≈ 9.72 µM) | > 64 | 8 (≈ 9.72 µM) |
| CO[C@@H]1[C@@H](O[C@@H]2O[C@H](C)[C@@H](OC(=O)Nc3ccc(C(F)(F)F)cc3)[C@H](N(C)C)[C@H]2O)[C@@H](CC=O)C[C@@H](C)[C@@H](OC(C)=O)/C=C/C=C/C[C@@H](C)OC(=O)C[C@H]1OC(C)=O | > 64 | > 64 | > 64 | > 64 | > 64 | > 64 | > 64 | > 64 |
| CCCC(=O)O[C@H]1[C@H](N(C)C)[C@@H](O)[C@H](O[C@H]2[C@@H](CC=O)C[C@@H](C)[C@@H](OC(C)=O)/C=C/C=C/C[C@@H](C)OC(=O)C[C@@H](OC(C)=O)[C@@H]2OC)O[C@@H]1C | 4 (≈ 5.62 µM) | 4 (≈ 5.62 µM) | > 64 | > 64 | 4 (≈ 5.62 µM) | 4 (≈ 5.62 µM) | > 64 | 4 (≈ 5.62 µM) |
| CO[C@H]1/C=C\C(=O)O[C@H](C)C/C=C/C=C/[C@H](OC(C)=O)[C@H](C)C[C@H](CC=O)[C@@H]1O[C@@H]1O[C@H](C)[C@@H](O)[C@H](N(C)C)[C@H]1O | 64 (≈ 110 µM) | > 64 | > 64 | > 64 | > 64 | > 64 | > 64 | 64 (≈ 110 µM) |
| CO[C@@H]1[C@@H](O[C@@H]2O[C@H](C)[C@@H](OC(=O)/C=C/c3ccccc3)[C@H](N(C)C)[C@H]2O)[C@@H](CC=O)C[C@@H](C)[C@@H](OC(C)=O)/C=C/C=C/C[C@@H](C)OC(=O)C[C@H]1OC(C)=O | 4 (≈ 5.18 µM) | > 32 | > 32 | > 32 | 8 (≈ 10.4 µM) | 8 (≈ 10.4 µM) | > 32 | 4 (≈ 5.18 µM) |
| CO[C@@H]1[C@@H](O[C@@H]2O[C@H](C)[C@@H](OC(=O)c3ccccc3)[C@H](N(C)C)[C@H]2O)[C@@H](CC=O)C[C@@H](C)[C@@H](OC(C)=O)/C=C/C=C/C[C@@H](C)OC(=O)C[C@H]1OC(C)=O | 8 (≈ 10.7 µM) | 8 (≈ 10.7 µM) | > 64 | > 64 | 8 (≈ 10.7 µM) | 8 (≈ 10.7 µM) | > 64 | 8 (≈ 10.7 µM) |
| CO[C@@H]1[C@@H](O[C@@H]2O[C@H](C)[C@@H](OC(=O)CC(C)C)[C@H](N(C)C)[C@H]2O)[C@@H](CC=O)C[C@@H](C)[C@@H](OC(C)=O)/C=C/C=C/C[C@@H](C)OC(=O)C[C@H]1OC(C)=O | 8 (≈ 11 µM) | 8 (≈ 11 µM) | > 64 | > 64 | 8 (≈ 11 µM) | 8 (≈ 11 µM) | > 64 | 8 (≈ 11 µM) |
| CO[C@H]1/C=C\C(=O)O[C@H](C)C/C=C/C=C/[C@H](O)[C@H](C)C[C@H](CC=O)[C@@H]1O[C@@H]1O[C@H](C)[C@@H](O)[C@H](N(C)C)[C@H]1O | > 32 | > 32 | > 32 | > 32 | > 32 | > 32 | > 32 | > 32 |
| CO[C@@H]1[C@@H](O[C@@H]2O[C@H](C)[C@@H](OC(=O)CCc3ccccc3)[C@H](N(C)C)[C@H]2O)[C@@H](CC=O)C[C@@H](C)[C@@H](OC(C)=O)/C=C/C=C/C[C@@H](C)OC(=O)C[C@H]1OC(C)=O | 4 (≈ 5.17 µM) | 8 (≈ 10.3 µM) | > 32 | > 32 | 4 (≈ 5.17 µM) | 4 (≈ 5.17 µM) | > 32 | 4 (≈ 5.17 µM) |
| CO[C@H]1/C=C\C(=O)O[C@H](C)C/C=C/C=C/[C@H](OC(C)=O)[C@H](C)C[C@H](CC=O)[C@@H]1O[C@@H]1O[C@H](C)[C@@H](OC(=O)Nc2ccc(C(F)(F)F)cc2)[C@H](N(C)C)[C@H]1O | > 64 | > 64 | > 64 | > 64 | > 64 | > 64 | > 64 | > 64 |
| CO[C@@H]1[C@@H](O[C@@H]2O[C@H](C)[C@@H](OC(=O)c3ccc([N+](=O)[O-])cc3)[C@H](N(C)C)[C@H]2O)[C@@H](CC=O)C[C@@H](C)[C@@H](OC(C)=O)/C=C/C=C/C[C@@H](C)OC(=O)C[C@H]1OC(C)=O | 32 (≈ 40.5 µM) | > 64 | > 64 | > 64 | 32 (≈ 40.5 µM) | 32 (≈ 40.5 µM) | > 64 | 32 (≈ 40.5 µM) |
| COc1ccc(C(=O)O[C@H]2[C@H](N(C)C)[C@@H](O)[C@H](O[C@H]3[C@@H](CC=O)C[C@@H](C)[C@@H](OC(C)=O)/C=C/C=C/C[C@@H](C)OC(=O)C[C@@H](OC(C)=O)[C@@H]3OC)O[C@@H]2C)cc1 | 8 (≈ 10.3 µM) | 8 (≈ 10.3 µM) | > 64 | > 64 | 8 (≈ 10.3 µM) | 8 (≈ 10.3 µM) | > 64 | 8 (≈ 10.3 µM) |
| CO[C@@H]1[C@@H](O[C@@H]2O[C@H](C)[C@@H](O[C@H]3C[C@@](C)(O)[C@@H](OC(=O)CC(C)C)[C@H](C)O3)[C@H](N(C)C)[C@H]2O)[C@@H](CC=O)C[C@@H](C)[C@@H](O)/C=C/C=C/C[C@@H](C)OC(=O)C[C@H]1OC(C)=O [JOSAMYCIN] | 2 (≈ 2.42 µM) | 2 (≈ 2.42 µM) | > 32 | > 32 | 1 (≈ 1.21 µM) | 1 (≈ 1.21 µM) | 32 (≈ 38.6 µM) | 1 (≈ 1.21 µM) |
| CO[C@H]1/C=C\C(=O)O[C@H](C)C/C=C/C=C/[C@H](O)[C@H](C)C[C@H](CC=O)[C@@H]1O[C@@H]1O[C@H](C)[C@@H](OC(=O)Nc2ccc(C(F)(F)F)cc2)[C@H](N(C)C)[C@H]1O | > 64 | > 64 | > 64 | > 64 | > 64 | > 64 | > 64 | > 64 |
| CO[C@@H]1[C@@H](O[C@@H]2O[C@H](C)[C@@H](O)[C@H](N(C)C)[C@H]2O)[C@@H](CC=O)C[C@@H](C)[C@@H](OC(C)=O)/C=C/C=C/C[C@@H](C)OC(=O)C[C@H]1OC(C)=O | 16 (≈ 24.9 µM) | 16 (≈ 24.9 µM) | > 32 | > 32 | 16 (≈ 24.9 µM) | 16 (≈ 24.9 µM) | > 32 | 16 (≈ 24.9 µM) |

Reference: ChEMBL document CHEMBL3102828, “Synthesis and antibacterial activity of a series of novel 9-O-acetyl- 4'-substituted 16-membered macrolides derived from josamycin” (2014)
